Published values gathered from unrelated publications.
Compare with care: the assays were run in different laboratories.

Compound | test system | conditions | quantity | result
N#C[C@@]12C[C@@H]1[C@@H](n1cnc3c(N[C@@H](C4CCC4)C4CC4)nc(I)nc31)[C@H](O)[C@@H]2O | Caco-2 |  | efflux ratio | 2.76
CC(C)C[C@H](NC(=O)[C@@H]1COCCCCCC(=O)NCC(=O)N2CCC[C@H]2C(=O)N1)C(=O)[C@@]1(C)CO1 | Caco-2 | 10 µM, 2 h, pH 7.4 | efflux ratio | ~22
Cc1c(N(C)C)ccc2cc(C(=O)NS(=O)(=O)c3ccccc3-c3ccccc3)oc12 | Caco-2 | 2 µM, 2 h, pH 7.2 | efflux ratio | 0.7
CN1CC[C@@H](c2c(O)cc(O)c3c(=O)cc(-c4ccc(C(F)(F)F)cc4Cl)oc23)[C@@H]1CO | human, plasma | oral, 50 mg, patients | Cmax | 86.3 ng/mL
CC(C)n1c(Nc2cccnc2)nc2cnc(Nc3ccc(N4CCN(C)CC4)cc3)nc21 | male human, plasma | oral, 150 mg, single dose | Cmax | 76.1 ng/mL
CC(=O)N[C@H]1CC[C@H](NC(=O)CN2CCN(c3nncc(-c4ccc(C)cc4)n3)CC2)CC1 | male human, plasma | oral, 100 mg, single dose, fasted | Cmax | 1070 ng/mL
Nc1ncn([C@H]2C[C@H](O)[C@@H](CO)O2)c(=O)n1 | female C57BL/6 mouse, plasma | intravenous, 0.4 mg/kg | Tmax | 4.98 min
C=CS(=O)(=O)c1ccc(Nc2nc(OCC3CCCCC3)c3nc[nH]c3n2)cc1 | male BALB/c mouse, plasma | intravenous, 20 mg/kg, single dose | Tmax | 4.8 min
Cn1cc(Nc2nc(N)nc(-c3cccc(-n4ccc5cc(C6CC6)cc(F)c5c4=O)c3CO)n2)cn1 | human, plasma | oral, 600 mg, single dose, fasted, suspension | Cmax | 5360 ng/mL
CCOC(=O)c1cc(Cl)cc(NC(=O)c2sc(Cl)cc2S(=O)(=O)N(C)c2ccc(OCC)c(OC)c2)c1 | male C57BL/6 mouse, brain | intraperitoneal, 10 mg/kg | Tmax | 15 min
Cc1c(C(=O)O)ccc2c3n(nc12)[C@@H]1[C@H](C3)N(CC2CC2)[C@@]2(C(=O)Nc3cc(Cl)ccc32)[C@H]1c1cccc(Cl)c1F | female minipig, plasma | intravenous | Vd | 0.94 L/kg
Cl.[2H]C([2H])([2H])CC(=O)c1cnc(NC(=O)C2CC2)cc1Nc1cccc(-c2ncn(C([2H])([2H])[2H])n2)c1OC | human, plasma | oral, 10 mg, multiple doses, once daily, fasted | Cmax | 99.5 ng/mL
CNC(=O)n1ccc2cc(Oc3ccnc(NC(=O)c4ccc(C5CCN(CCO)CC5)cc4)c3)c(OCCOC)cc21 | human, plasma | oral, 35 mg, single dose, fasted, healthy volunteers | Cmax | 9.82 ng/mL
CC(C)NCC(O)COc1cccc2ccccc12 (stereo not shown) | Caco-2 | 5 µM, 2 h | efflux ratio | 0.72
CCOc1ccc(N(C)S(=O)(=O)c2cc(Cl)sc2C(=O)Nc2cc(Cl)cc(C(=O)O)c2)cc1OC | male C57BL/6 mouse, brain | intraperitoneal, 10 mg/kg | Tmax | 15 min
C[C@H]1O[C@@H](O[C@H]2[C@@H](O)C[C@H](O[C@H]3[C@@H](O)C[C@H](O[C@H]4CC[C@@]5(C)[C@H](CC[C@@H]6[C@@H]5C[C@@H](O)[C@]5(C)[C@@H](C7=CC(=O)OC7)CC[C@]65O)C4)O[C@@H]3C)O[C@@H]2C)C[C@H](O)[C@@H]1O | Caco-2 | 5 µM, 2 h | efflux ratio | 50.7
CCN1CCN(Cc2ccc(NC(=O)c3ccc(C)c(NC(=O)c4cncc(-c5cccs5)c4)c3)cc2C(F)(F)F)CC1 | mouse, plasma | intraperitoneal, 10 mg/kg, single dose | Tmax | 30 min
COc1ccc([C@@H](O)c2cc(-c3ncnc4cc(N5CCOCC5)ccc34)c(F)cc2Cl)nn1 | human, plasma | oral, 150 mg, single dose, patients | Cmax | 1460 ng/mL
CC(C(=O)Nc1c(F)cccc1F)N1CCN(c2ccccc2)CC1 (stereo not shown) | female C57BL/6 mouse, plasma | intraperitoneal, 10 mg/kg, single dose | Tmax | 15 min
